Test results published in ChEMBL document CHEMBL3243995, “Synthesis of phenolic group containing analogues of porcine secretin and their immunological properties” (J Med Chem, 1977).
Where a SMILES comes first, the peptide text is derived from it. The star is where a group is joined. Desaminotyrosyl = O=C(CCc1ccc(O)cc1)*

How the values were obtained:
[1] = Retardation factor of the compound using 1-BuOH-AcOH-H2O at ratio of 4:1:5 as solvent system by thin layer chromatography; format: physicochemical
Outline: (§1)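 Thin-layer chromatography spots were detected with Sakaguchi, Pauly, chlorine-tolidine and ninhydrin reagents.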

Canis familiaris = test: Induction of pancreatic juice secretion in iv dosed anesthetized dog relative to natural porcine secretin; format: functional, Canis lupus familiaris
Outline: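 Anesthetized dogs received the synthetic peptides by intravenous injection. The volume of pancreatic juice secreted was compared with that produced by pure natural porcine secretin. Responses were evaluated in four-point assays.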

[2] = Retardation factor of the compound using 1-BuOH-pyridine-AcOH-H2O at ratio of 30:20:6:24 as solvent system by thin layer chromatography; format: physicochemical; outline: as §1

In the case of CC(C)C[C@H](NC(=O)CNC(=O)[C@H](CCC(N)=O)NC(=O)[C@H](CC(C)C)NC(=O)[C@H](CC(C)C)NC(=O)[C@H](CCCNC(=N)N)NC(=O)[C@H](CCC(N)=O)NC(=O)[C@H](CC(C)C)NC(=O)[C@H](CCCNC(=N)N)NC(=O)[C@H](C)NC(=O)[C@H](CO)NC(=O)[C@H](CC(=O)O)NC(=O)[C@H](CCCNC(=N)N)NC(=O)[C@H](CC(C)C)NC(=O)[C@H](CCCNC(=N)N)NC(=O)[C@H](CO)NC(=O)[C@H](CC(C)C)NC(=O)[C@H](CCC(=O)O)NC(=O)[C@H](CO)NC(=O)[C@@H](NC(=O)[C@H](Cc1ccccc1)NC(=O)[C@@H](NC(=O)CNC(=O)[C@H](CC(=O)O)NC(=O)[C@H](CO)NC(=O)[C@H](Cc1cnc[nH]1)NC(=O)CCc1ccc(O)cc1)[C@@H](C)O)[C@@H](C)O)C(=O)N[C@H](C(N)=O)C(C)C (Desaminotyrosyl-HSDGTFTSELSRLRDSARLQRLLQGLV-NH2), the Rf [1] is reported as 0.2, the Activity (Canis familiaris) is reported as 4.1% and the Rf [2] is reported as 0.58.
Molecule “H-HSDGTFTSELSRLRDSARLQRLLQGLV-NH2 [listing 1 of 2 here]” has a Rf [1] of 0.19 and a Rf [2] of 0.58.
In the case of “H-HSDGTFTSELSRLRDSARLQRLLQGLV-NH2 [listing 2 of 2 here]”, the Activity (Canis familiaris) is reported as 107.5%.
H-HSDGTYTSELSRLRDSARLQRLLQGLV-NH2 gave a Rf [1] of 0.18, an Activity (Canis familiaris) of 1.3% and a Rf [2] of 0.56.
In the case of H-YHSDGTFTSELSRLRDSARLQRLLQGLV-NH2, the Rf [1] is reported as 0.18, the Activity (Canis familiaris) is reported as 25.6% and the Rf [2] is reported as 0.52.
With H-YSDGTFTSELSRLRDSARLQRLLQGLV-NH2 the Rf [1] was 0.2, the Activity (Canis familiaris) was 4.3% and the Rf [2] was 0.56.
